Source: ChEMBL document CHEMBL1153017 (Bioorg Med Chem, 2009)

Assays:
Rattus norvegicus [1] = experiment: Antiinflammatory activity in Wistar rat assessed as inhibition of carrageenan-induced paw edema at 150 mg/kg, po administered 30 mins before carrageenan challenge measured after 5 hrs; format: functional
Summary of the method: (§1)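 Rats dosed orally with a suspension in 0.5% w/v aqueous carboxymethyl cellulose; controls got vehicle alone. 30 min later, 0.1 mL of fresh 1% carrageenan in normal saline injected subplantar into the right hind paw. Paw thickness measured by skin caliper at 0.5, 1, 2, 3, 4 and 5 h. % edema inhibition = [(VR−VL)control − (VR−VL)treated]/(VR−VL)control × 100. Values are means ± SEM.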

Rattus norvegicus [2] = experiment: Gastrointestinal toxicity in Wistar rat assessed as complete damage of mucosal layer and ulceration of submucosal cells at 150 mg/kg, po after 24 hrs by electron microscopy; format: organism-based, Submucosa; parameters: dose 150 mg/kg, route oral; settings: in vivo
Summary of the method: (§2)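 Male Wistar rats (150–200 g), three per group, fasted 12 h with water available. Given a daily oral dose in 0.5% CMC (1 mL suspension) for four successive days; control group got vehicle. Food withheld until 24 h after the last dose, then rats killed. Stomachs opened along the greater curvature, rinsed in saline, and random specimens examined by scanning electron microscopy after glutaraldehyde/osmium fixation, ethanol dehydration and amyl acetate.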

Rattus norvegicus [3] = experiment: Antiinflammatory activity in Wistar rat assessed as inhibition of carrageenan-induced paw edema at 150 mg/kg, po administered 30 mins before carrageenan challenge measured after 2 hrs; format: functional; summary of the method: as §1
Rattus norvegicus [4] = experiment: Antiinflammatory activity in Wistar rat assessed as inhibition of carrageenan-induced paw edema at 150 mg/kg, po administered 30 mins before carrageenan challenge measured after 0.5 hrs; format: functional; summary of the method: as §1
Rattus norvegicus [5] = experiment: Antiinflammatory activity in Wistar rat assessed as inhibition of carrageenan-induced paw edema at 150 mg/kg, po administered 30 mins before carrageenan challenge measured after 3 hrs; format: functional; summary of the method: as §1
Rattus norvegicus [6] = experiment: Antiinflammatory activity in Wistar rat assessed as inhibition of carrageenan-induced paw edema at 150 mg/kg, po administered 30 mins before carrageenan challenge measured after 1 hr; format: functional; summary of the method: as §1
Rattus norvegicus [7] = experiment: Antiinflammatory activity in Wistar rat assessed as inhibition of carrageenan-induced paw edema at 150 mg/kg, po administered 30 mins before carrageenan challenge measured after 4 hrs; format: functional; summary of the method: as §1
Homo sapiens = organism: Homo sapiens; experiment: Stability in human plasma assessed as hydrolysis half life
[8] = Chemical stability in HCl buffer of pH 1.2 simulating gastric fluid; format: physicochemical; settings: simulated gi fluid
Summary of the method: (§3)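 Hydrolysis run in pH 1.2 HCl buffer or pH 7.4 phosphate buffer, each with 1% Tween 20 and ionic strength 0.2 (KCl). Started by adding 200 µL of a 3 mg/mL methanol or acetonitrile stock to 9.8 mL of prewarmed buffer, held at 37 °C. Aliquots (20 µL) taken over time; remaining ester measured by HPLC.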

[9] = Chemical stability in phosphate buffer of pH 7.4 simulating intestinal fluid; format: physicochemical; settings: simulated gi fluid; summary of the method: as §3
Rattus norvegicus [10] = experiment: Antiinflammatory activity in Wistar rat assessed as inhibition of carrageenan-induced paw edema at 20 mg/kg, po administered 30 mins before carrageenan challenge measured after 1 hr; format: functional; summary of the method: as §1
Rattus norvegicus [11] = experiment: Antiinflammatory activity in Wistar rat assessed as inhibition of carrageenan-induced paw edema at 20 mg/kg, po administered 30 mins before carrageenan challenge measured after 0.5 hrs; format: functional; summary of the method: as §1
Rattus norvegicus [12] = experiment: Antiinflammatory activity in Wistar rat assessed as inhibition of carrageenan-induced paw edema at 20 mg/kg, po administered 30 mins before carrageenan challenge measured after 5 hrs; format: functional; summary of the method: as §1
Rattus norvegicus [13] = experiment: Antiinflammatory activity in Wistar rat assessed as inhibition of carrageenan-induced paw edema at 20 mg/kg, po administered 30 mins before carrageenan challenge measured after 4 hrs; format: functional; summary of the method: as §1
Rattus norvegicus [14] = experiment: Antiinflammatory activity in Wistar rat assessed as inhibition of carrageenan-induced paw edema at 20 mg/kg, po administered 30 mins before carrageenan challenge measured after 2 hrs; format: functional; summary of the method: as §1
Rattus norvegicus [15] = experiment: Antiinflammatory activity in Wistar rat assessed as inhibition of carrageenan-induced paw edema at 20 mg/kg, po administered 30 mins before carrageenan challenge measured after 3 hrs; format: functional; summary of the method: as §1
Rattus norvegicus [16] = organism: Rattus norvegicus; experiment: animal or person; settings: Wistar, po, read-out: INH
Rattus norvegicus [17] = organism: Rattus norvegicus; experiment: animal or person; settings: Wistar, po, read-out: INH; remark: listed apart in the source
Rattus norvegicus [18] = organism: Rattus norvegicus; experiment: animal or person; settings: Wistar, po, read-out: INH; remark: listed apart in the source
Rattus norvegicus [19] = organism: Rattus norvegicus; experiment: animal or person; settings: Wistar, po, read-out: INH; remark: listed apart in the source
Rattus norvegicus [20] = organism: Rattus norvegicus; experiment: animal or person; settings: Wistar, po, read-out: INH; remark: listed apart in the source
Rattus norvegicus [21] = organism: Rattus norvegicus; experiment: animal or person; settings: Wistar, po, read-out: INH; remark: listed apart in the source
Rattus norvegicus [22] = experiment: Gastrointestinal toxicity in Wistar rat assessed as complete damage of mucosal layer and ulceration of submucosal cells at dose equivalent to 150 mg/kg of ibuprofen, po after 24 hrs by electron microscopy; format: organism-based, Submucosa; parameters: dose 150 mg/kg, route oral; settings: in vivo; summary of the method: as §2

CC(C)Cc1ccc(C(C)C(=O)O)cc1 (stereo not drawn) [IBUPROFEN]
inhibition in vivo at 150 mg/kg (Rattus norvegicus [1]): 41.7% | Activity (Rattus norvegicus [2]): Toxic | inhibition in vivo at 150 mg/kg (Rattus norvegicus [3]): 45.8% | inhibition in vivo at 150 mg/kg (Rattus norvegicus [4]): 16.7% | inhibition in vivo at 150 mg/kg (Rattus norvegicus [5]): 62.5% | inhibition in vivo at 150 mg/kg (Rattus norvegicus [6]): 16.7% | inhibition in vivo at 150 mg/kg (Rattus norvegicus [7]): 50%

COc1ccc2cc(C(C)C(=O)OCn3c(=O)oc4ccc(Cl)cc43)ccc2c1 (stereo not drawn)
half-life (Homo sapiens): 34 min | Stability [8]: Stable | Stability [9]: 1 days

Cc1cccc(Nc2ccccc2C(=O)O)c1C [MEFENAMIC ACID]
inhibition in vivo at 20 mg/kg (Rattus norvegicus [10]): 18.3% | inhibition in vivo at 20 mg/kg (Rattus norvegicus [11]): 16.7% | inhibition in vivo at 20 mg/kg (Rattus norvegicus [12]): 33.3% | inhibition in vivo at 20 mg/kg (Rattus norvegicus [13]): 45.8% | inhibition in vivo at 20 mg/kg (Rattus norvegicus [14]): 33.3% | inhibition in vivo at 20 mg/kg (Rattus norvegicus [15]): 41.7%

Cc1cccc(Nc2ccccc2C(=O)OCn2c(=O)oc3ccc(Cl)cc32)c1C
Stability [8]: Stable | Stability [9]: 1 days

COc1ccc2cc([C@H](C)C(=O)O)ccc2c1 [NAPROXEN]
inhibition in vivo at 40 mg/kg (Rattus norvegicus [16]): 9.4% | inhibition in vivo at 40 mg/kg (Rattus norvegicus [17]): 18.8% | inhibition in vivo at 40 mg/kg (Rattus norvegicus [18]): 28.1% | inhibition in vivo at 40 mg/kg (Rattus norvegicus [19]): 46.9% | inhibition in vivo at 40 mg/kg (Rattus norvegicus [20]): 16.3% | inhibition in vivo at 40 mg/kg (Rattus norvegicus [21]): 37.5%

CC(C)Cc1ccc(C(C)C(=O)OCn2c(=O)oc3ccc(Cl)cc32)cc1 (stereo not drawn)
half-life (Homo sapiens): 37 min | Stability [8]: Stable | Activity (Rattus norvegicus [22]): Non-toxic | Stability [9]: 1 days
